# Results of several laboratories.
# Compare with care: the assays were run in different laboratories.
# Target: NT-3 growth factor receptor (NTRK3, Homo sapiens, UniProt Q16288)
# Effect on: enzyme activity
# Mode: inhibitor
Compound,method,concentration,inhibition [%]
CC/C(=N\NC(=O)NCc1cccc(O)c1)c1ccc(O)c(C)c1O,,0.1 µM,0.4
COc1cc2ncnc(Nc3ccc(Oc4ccccc4)c(C)c3C)c2cc1OC,,1 µM,3
CNC(=O)c1cc2c(Oc3ccc(NC(=O)C4(C(=O)Nc5ccc(F)cc5)CC4)cc3)ccnc2cc1OC,radiometric,1 µM,79
O=C(Cc1ccc(C(F)(F)F)cc1)Nc1cccc(C(=O)Nc2ccc3[nH]ncc3c2)c1,FRET,1 µM,21.9
CN1CC(Oc2cnc(C#N)cc2-c2ccn3nc(NC(=O)C4CC4)cc3c2)C1,,1 µM,51
CCOc1cc(-c2nncn2C)ccc1Nc1ncc2cc(C)nc(NCC(C)(C)C)c2n1,FRET,1 µM,< 15
O=C(Nc1ccc(Br)cc1)Nc1cccc(C(=O)Nc2ccc3[nH]ncc3c2)c1,FRET,1 µM,13.7
COc1cc2ncnc(Nc3ccc(Oc4ccccc4)cc3C)c2cc1OC,,1 µM,13
O=C(Nc1ccc2[nH]ncc2c1)c1cccc(NC(=O)c2cc(C(F)(F)F)ccc2F)c1,FRET,1 µM,12.1
CCCS(=O)(=O)Nc1ccc(F)c(C(=O)c2c[nH]c3ncc(-c4ccc(Cl)cc4)cc23)c1F,,1 µM,< 10
